Data on 4 compounds can be found in article PMC8652384 (Experimental and Therapeutic Medicine, 2021).

Where two headings read alike, the source gives them in different places. Residues, ends and D or L forms follow the SMILES beside them. *: point of attachment. Cbz = O=C(OCc1ccccc1)*

For one data set, the system named is HUVECs. The data set is described as follows: Endothelial tube formation assay. It is filed as cell-based, human. To be noted: data not shown. The essentials: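 HUVECs (4-6x10^4/well) pre-treated 30 min at 37°C with test compound (0, 5 or 25 µM) or a reference α4 antagonist (0 or 25 µM), then seeded on Matrigel-coated wells for 4-6 h at 37°C, 5% CO2. Three fields per well imaged by phase contrast (x100); nodes, segments, meshes and total area quantified by image analysis.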

The target in data set [1] is T1, integrin α4 (Homo sapiens, UniProt P05556+P13612). The conditions noted are these: cited from earlier work.
For data set [2] the following is noted: cited from earlier work.
For another data set, the target named is VLA-4 (Homo sapiens, UniProt P05556+P13612). As to the kind of experiment: VLA-4 conformation activation assay. It is filed as binding. To be noted: LAX7R and TXL3 cells; without 5 mM Mn2+. The essentials: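 LAX7R or TXL3 cells, 1x10^6/ml in HEPES buffer pH 7.4 with 0.1% HSA, Ca2+ and Mg2+, incubated 30 min at 37°C with test compound (0-100 µM) or human VCAM-1 ([…]), 10% PE-HUTS-21, ±5 mM Mn2+. DAPI added during final 5 min. PE MFI read on viable cells by flow cytometry; isotype control gave nonspecific binding. Occupancy curves fitted by variable-slope sigmoidal model.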

Data set [3] addresses T1, integrin α4. The data set is described as follows: Western blot analysis of integrin α4 protein. It is filed as cell-based. The conditions noted are these: MG132 1 µM; 96 h; LAX7R, LAX53, LAX56, REH.
For the next data set, the system named is primary ALL. The conditions noted are these: cited from earlier work.

On to natalizumab [NZM], for which the angiogenesis inhibition result in the data set on HUVECs is reported as “no statistical differences”. The “de-adhesion of B-ALL cells from VCAM-1” value with integrin α4 [1] is reported as “can cause the de-adhesion of B-ALL cells from VCAM-1”. Further, the progressive multifocal leukoencephalopathy entry in data set [2] (patients treated with NZM) is given as “progressive multifocal leukoencephalopathy can arise”. Further, the “patients with antibodies against natalizumab” value in data set [2] (patients with Crohn's disease) is 7%; in data set [2] (patients with MS), 11%.
Take “vascular cell adhesion molecule-1 [VCAM-1]”: on VLA-4, the “conformation changes corresponding to VLA-4 activation” value is reported as “little conformation changes”.
As to `CC(C)C[C@@H](C=O)NC(=O)[C@H](CC(C)C)NC(=O)[C@H](CC(C)C)NC(=O)OCc1ccccc1` [MG132] (Cbz-Leu-Leu-Leu-aldehyde), the “restoration of α4 decreased by AVA4746 (25 µM)” value on integrin α4 [3] is “partially restored by MG132 in all cases apart from LAX56”.
For the compound `CCCC[C@H](NC(=O)N[C@@H](CC(=O)O)c1ccc2c(c1)OCO2)C(=O)N(Cc1cccs1)Cc1cccs1` [TBC3486], the “survival of mice with primary ALL” value with primary ALL is “prolonged the survival of the mice”.
